≈ marks a conversion by molar mass, not a printed value.
Key:
[1] = Clonogenic cytotoxicity against hamster V-79 cells; format: functional, Cricetulus griseus, V79
Method in brief: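 Chinese hamster V-79 cells grown overnight, then drug-treated for 3 h at 37 °C. Medium is replaced with fresh medium and cells are incubated 5 days to allow colony formation. IC50 (µg/mL) is the concentration inhibiting colony formation by 50% relative to control.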

Mus musculus [2] = species: Mus musculus; test: Compounds was evaluated for phototoxicity no-effect dose in mouse; format: functional
Method in brief: (§1)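 Depilated female CD-1 mice, five per dose plus controls. Animals are dosed orally and then exposed daily to UV-A (320–400 nm) for 3 h, for up to 4 days or until a definite positive response. Redness or erythema relative to controls, read 24 h after irradiation, counts as positive. Reported as the highest dose with no effect (mg/kg).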

Pseudomonas aeruginosa = test: Minimum inhibitory concentration was evaluated in vitro against Pseudomonas aeruginosa UI-18; format: functional
Method in brief: (§2)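 Standard microtitration broth assay against a panel of 10 Gram-positive and Gram-negative organisms. MIC read in µg/mL and averaged over multiple experiments.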

Klebsiella pneumoniae = test: Minimum inhibitory concentration was evaluated in vitro against Klebsiella pneumoniae MGH2; format: functional; method in brief: as §2
Escherichia coli [3] = test: Antibacterial activity in vitro against Escherichia coli Vogel; format: functional; method in brief: as §2
Streptococcus pyogenes [4] = test: Compounds were evaluated in vivo for antibacterial activity for mouse protection against Streptococcus pyogenes C 203 after oral administration; format: functional; conditions: for ED50: C 203, po, read-out: PD50
Enterobacter cloacae = test: Minimum inhibitory concentration in vitro against Enterobacter cloacae MA 2646; format: functional
Staphylococcus aureus [5] = test: Minimum inhibitory concentration was evaluated in vitro against Staphylococcus aureus H 228; format: functional; method in brief: as §2
Providencia rettgeri = test: Minimum inhibitory concentration was evaluated in vitro against Providencia rettgeri M1771; format: functional; method in brief: as §2
Enterococcus faecalis = test: Minimum inhibitory concentration was evaluated in vitro against Enterococcus faecalis MGH-2; format: functional; method in brief: as §2
Streptococcus pyogenes [6] = test: Antibacterial activity measured as mouse protection against Streptococcus pyogenes C 203 after subcutaneous administration; format: functional; conditions: for ED50: Streptococcus pyogenes, C 203, sc, read-out: PD50
Staphylococcus aureus [7] = test: Minimum inhibitory concentration was evaluated in vitro against Staphylococcus aureus UC 76; format: functional; method in brief: as §2
Streptococcus pyogenes [8] = test: Minimum inhibitory concentration was evaluated in vitro against Streptococcus pyogenes C 203; format: functional; method in brief: as §2
Streptococcus pneumoniae [9] = test: Minimum inhibitory concentration was evaluated in vitro against Streptococcus pneumoniae SV-1; format: functional; method in brief: as §2
Mus musculus [10] = species: Mus musculus; test: Compounds were evaluated for phototoxicity in mouse and phototoxicity no-effect dose was reported; format: functional; method in brief: as §1
Escherichia coli [11] = test: Antibacterial activity against Escherichia coli Vogel after subcutaneous administration in mouse; format: functional; conditions: for ED50: Escherichia coli, sc, read-out: PD50
Escherichia coli [12] = test: Antibacterial activity against Escherichia coli Vogel after oral administration in mouse; format: functional; conditions: for ED50: Escherichia coli, po, read-out: PD50
DNA gyrase = DNA gyrase (Escherichia coli, UniProt P0AES4+P0AES6); test: Inhibition against DNA gyrase; format: protein-complex assay
Streptococcus pyogenes [13] = test: Compound was evaluated in vivo for antibacterial activity for mouse protection against Streptococcus pyogenes C 203 after subcutaneous administration; format: functional; conditions: sc, read-out: PD50
Mus musculus [14] = species: Mus musculus; test: Compound was evaluated for phototoxicity no-effect dose in mouse; format: functional; method in brief: as §1
Streptococcus pyogenes [15] = test: Compounds were evaluated in vivo for antibacterial activity for mouse protection against Streptococcus pyogenes C 203 after subcutaneous administration; format: functional; conditions: C 203, sc, read-out: PD50
Streptococcus pneumoniae [16] = test: Antibacterial activity expressed as Minimum inhibitory concentration was evaluated in vitro against Streptococcus pneumoniae SV-1; format: functional
Method in brief: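 Standard microtitration broth MIC (μg/mL), averaged from multiple experiments; one of a 10-organism Gram-positive/Gram-negative panel.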

[17] = Pseudomonas aeruginosa, read-out: MIC
[18] = Klebsiella pneumoniae, read-out: MIC
[19] = Escherichia coli, read-out: MIC
[20] = Enterobacter cloacae, read-out: MIC
[21] = Staphylococcus aureus, read-out: MIC
[22] = Providencia rettgeri, read-out: MIC
[23] = Enterococcus faecalis, read-out: MIC
[24] = Streptococcus pyogenes, read-out: MIC
[25] = Streptococcus pneumoniae, read-out: MIC

`CN[C@@H](C)[C@@H]1CCN(c2nc3c(cc2F)c(=O)c(C(=O)O)cn3C2CC2)C1` (mixture of isomers) showed a Cytotoxicity [1] of 130 µg/mL, a Dose (Mus musculus [2]) of 18 mg/kg and an MIC (Pseudomonas aeruginosa; [17]) of 1.6 µg/mL. The MIC (Klebsiella pneumoniae; [18]) was 0.2 µg/mL, the MIC (Escherichia coli [3]; [19]) was 0.1 µg/mL and the PD50 (Streptococcus pyogenes [4]) was 2 mg/kg. It also gave an MIC (Enterobacter cloacae; [20]) of 0.1 µg/mL, an MIC (Staphylococcus aureus [5]; [21]) of 0.1 µg/mL and an MIC (Providencia rettgeri; [22]) of 0.4 µg/mL. The MIC (Enterococcus faecalis; [23]) was 0.1 µg/mL, the PD50 (Streptococcus pyogenes [6]) was 2 mg/kg and the MIC (Staphylococcus aureus [7]) was 0.013 µg/mL. For the same compound, the MIC (Streptococcus pyogenes [8]) was 0.025 µg/mL and the MIC (Streptococcus pneumoniae [9]) was 0.013 µg/mL.

In the case of `CN[C@H](C)[C@H]1CCN(c2cc3c(cc2F)c(=O)c(C(=O)O)cn3C2CC2)C1` (mixture of isomers), the Cytotoxicity [1] is reported as 180 µg/mL, the MIC (Pseudomonas aeruginosa) is reported as 1.6 µg/mL and the Phototoxicity (Mus musculus [10]) is reported as 100 mg/kg. For the same compound, the MIC (Klebsiella pneumoniae) was 0.4 µg/mL, the MIC (Escherichia coli [3]) was 0.2 µg/mL and the PD50 (Streptococcus pyogenes [4]) was 7 mg/kg. For the same compound, the ED50 (Escherichia coli [11]) was 1 mg/kg, the MIC (Enterobacter cloacae) was 0.2 µg/mL and the MIC (Staphylococcus aureus [5]) was 0.2 µg/mL. It also gave an MIC (Providencia rettgeri) of 0.8 µg/mL, an ED50 (Escherichia coli [12]) of 7 mg/kg and an MIC (Enterococcus faecalis) of 0.1 µg/mL. For the same compound, the PD50 (Streptococcus pyogenes [6]) was 1 mg/kg, the MIC (Staphylococcus aureus [7]) was 0.05 µg/mL and the MIC (Streptococcus pyogenes [8]) was 0.05 µg/mL. For the same compound, the MIC (Streptococcus pneumoniae [9]) was 0.05 µg/mL.

Work on `C[C@@H](N)[C@H]1CCN(c2nc3c(cc2F)c(=O)c(C(=O)O)cn3C2CC2)C1` (mixture of isomers) yielded a Cytotoxicity [1] of 33 µg/mL, an IC50 (DNA gyrase) of 2080 nM and an MIC (Pseudomonas aeruginosa) of 0.4 µg/mL. The MIC (Klebsiella pneumoniae) was 0.05 µg/mL, the MIC (Escherichia coli [3]) was 0.025 µg/mL and the ED50 (Streptococcus pyogenes [13]) was 1 mg/kg. The PD50 (Streptococcus pyogenes [4]) was 3 mg/kg, the PD50 (Escherichia coli [11]) was 0.4 mg/kg and the MIC (Enterobacter cloacae) was 0.05 µg/mL. The MIC (Staphylococcus aureus [5]) was 0.025 µg/mL, the MIC (Providencia rettgeri) was 0.1 µg/mL and the PD50 (Escherichia coli [12]) was 2 mg/kg. The MIC (Enterococcus faecalis) was 0.013 µg/mL, the MIC (Staphylococcus aureus [7]) was 0.003 µg/mL and the MIC (Streptococcus pyogenes [8]) was 0.013 µg/mL. For the same compound, the Dose (Mus musculus [14]) was 30 mg/kg and the MIC (Streptococcus pneumoniae [9]) was 0.003 µg/mL.

For `CC1(CN)CCN(c2nc3c(cc2F)c(=O)c(C(=O)O)cn3C2CC2)C1` (stereo unspecified), the IC50 (DNA gyrase) was 13900 nM, the MIC (Pseudomonas aeruginosa; [17]) was 0.8 µg/mL (≈ 2.22 µM) and the MIC (Klebsiella pneumoniae; [18]) was 0.1 µg/mL (≈ 0.277 µM). For the same compound, the MIC (Escherichia coli [3]; [19]) was 0.2 µg/mL (≈ 0.555 µM), the ED50 (Streptococcus pyogenes [4]; Streptococcus pyogenes) was 6 mg/kg and the ED50 (Escherichia coli [11]) was 2 mg/kg. For the same compound, the MIC (Enterobacter cloacae; [20]) was 0.1 µg/mL (≈ 0.277 µM), the MIC (Staphylococcus aureus [5]; [21]) was 0.025 µg/mL (≈ 0.0694 µM) and the MIC (Providencia rettgeri; [22]) was 0.4 µg/mL (≈ 1.11 µM). It also gave an ED50 (Escherichia coli [12]) of 10 mg/kg, an MIC (Enterococcus faecalis; [23]) of 0.05 µg/mL (≈ 0.139 µM) and an ED50 (Streptococcus pyogenes [6]) of 2 mg/kg. It also gave an MIC (Staphylococcus aureus [7]; [21]) of 0.006 µg/mL (≈ 0.0166 µM), an MIC (Streptococcus pyogenes [8]; [24]) of 0.05 µg/mL (≈ 0.139 µM) and an MIC (Streptococcus pneumoniae [9]; [25]) of 0.025 µg/mL (≈ 0.0694 µM).

Work on `CCNCC1CCN(c2c(F)cc3c(=O)c(C(=O)O)cn(C4CC4)c3c2F)C1` (stereo unspecified) [PD-117558] yielded an ED50 (Streptococcus pyogenes [15]) of 0.8 mg/kg, an MIC (Escherichia coli [3]; [19]) of 0.05 µg/mL (≈ 0.128 µM) and an ED50 (Streptococcus pyogenes [4]) of 1 mg/kg. For the same compound, the MIC (Enterobacter cloacae; [20]) was 0.1 µg/mL (≈ 0.255 µM), the MIC (Staphylococcus aureus [5]; [21]) was 0.025 µg/mL (≈ 0.0639 µM) and the MIC (Providencia rettgeri; [22]) was 0.2 µg/mL (≈ 0.511 µM). For the same compound, the ED50 (Escherichia coli [12]) was 4 mg/kg.

With `CCN[C@@H](C)[C@H]1CCN(c2nc3c(cc2F)c(=O)c(C(=O)O)cn3C2CC2)C1` the ED50 (Streptococcus pyogenes [15]) was 12 mg/kg, the MIC (Pseudomonas aeruginosa; [17]) was 6.3 µg/mL (≈ 16.2 µM) and the MIC (Klebsiella pneumoniae; [18]) was 0.8 µg/mL (≈ 2.06 µM). The MIC (Escherichia coli [3]; [19]) was 0.4 µg/mL (≈ 1.03 µM), the ED50 (Streptococcus pyogenes [4]) was 12 mg/kg and the MIC (Enterobacter cloacae; [20]) was 0.8 µg/mL (≈ 2.06 µM). For the same compound, the MIC (Staphylococcus aureus [5]; [21]) was 0.8 µg/mL (≈ 2.06 µM), the MIC (Providencia rettgeri; [22]) was 3.1 µg/mL (≈ 7.98 µM) and the MIC (Enterococcus faecalis; [23]) was 0.8 µg/mL (≈ 2.06 µM). The MIC (Streptococcus pneumoniae [16]) was 0.2 µg/mL (≈ 0.515 µM), the MIC (Staphylococcus aureus [7]; [21]) was 0.4 µg/mL (≈ 1.03 µM) and the MIC (Streptococcus pyogenes [8]; [24]) was 0.4 µg/mL (≈ 1.03 µM).

With `NCC1CCN(c2cc3c(cc2F)c(=O)c(C(=O)O)cn3C2CC2)C1` (stereo unspecified) the IC50 (DNA gyrase) was 1450 nM, the MIC (Pseudomonas aeruginosa; [17]) was 0.8 µg/mL (≈ 2.32 µM) and the MIC (Klebsiella pneumoniae; [18]) was 0.1 µg/mL (≈ 0.29 µM). The MIC (Escherichia coli [3]; [19]) was 0.05 µg/mL (≈ 0.145 µM), the ED50 (Streptococcus pyogenes [4]; Streptococcus pyogenes) was over 100 mg/kg and the ED50 (Escherichia coli [11]) was 2 mg/kg. It also gave an MIC (Enterobacter cloacae; [20]) of 0.1 µg/mL (≈ 0.29 µM), an MIC (Staphylococcus aureus [5]; [21]) of 0.05 µg/mL (≈ 0.145 µM) and an MIC (Providencia rettgeri; [22]) of 0.2 µg/mL (≈ 0.579 µM). For the same compound, the ED50 (Escherichia coli [12]) was over 100 mg/kg, the MIC (Enterococcus faecalis; [23]) was 0.05 µg/mL (≈ 0.145 µM) and the ED50 (Streptococcus pyogenes [6]) was 4 mg/kg. For the same compound, the MIC (Staphylococcus aureus [7]; [21]) was 0.006 µg/mL (≈ 0.0174 µM), the MIC (Streptococcus pyogenes [8]; [24]) was 0.013 µg/mL (≈ 0.0376 µM) and the MIC (Streptococcus pneumoniae [9]; [25]) was 0.013 µg/mL (≈ 0.0376 µM).
